# Source: PubChem
# Most compounds without a hit are left out; they make up all but 3.6% or so of the library.
# MITF TRPM1 HTS – increases MITF-driven TRPM1 promoter luciferase signal | SK-MEL-5 TRPM1-promoter luciferase, 24 h; % of positive control, neutral wells = 0 | activation, % at 12.5 µM | hit rate 0.75% among 300,000;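 active = mean activation of at least 80% with every replicate also reaching 80%; inconclusive = mean reaches 80% but some replicate falls short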;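 also: 0% = neutral control wells and 100% = parthenolide positive control wells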
# SR-BI HDL uptake – mouse SR-BI HDL lipid transfer inhibition. Q61009. ldlA[mSR-BI] CHO cells, DiI-HDL uptake fluorescence, 3 h. inhibition, % at 12.5 µM. hit rate 0.96% among 320,000;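 active = mean replicate inhibition of at least 70% and a set share of replicates each scoring 70 or more; inconclusive = meets just one of the two criteria; inactive = fails both criteria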;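 also: 0% = median of neutral control wells and 100% = median of positive control wells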
# Target sequence (Q61009 whole entry, looked up): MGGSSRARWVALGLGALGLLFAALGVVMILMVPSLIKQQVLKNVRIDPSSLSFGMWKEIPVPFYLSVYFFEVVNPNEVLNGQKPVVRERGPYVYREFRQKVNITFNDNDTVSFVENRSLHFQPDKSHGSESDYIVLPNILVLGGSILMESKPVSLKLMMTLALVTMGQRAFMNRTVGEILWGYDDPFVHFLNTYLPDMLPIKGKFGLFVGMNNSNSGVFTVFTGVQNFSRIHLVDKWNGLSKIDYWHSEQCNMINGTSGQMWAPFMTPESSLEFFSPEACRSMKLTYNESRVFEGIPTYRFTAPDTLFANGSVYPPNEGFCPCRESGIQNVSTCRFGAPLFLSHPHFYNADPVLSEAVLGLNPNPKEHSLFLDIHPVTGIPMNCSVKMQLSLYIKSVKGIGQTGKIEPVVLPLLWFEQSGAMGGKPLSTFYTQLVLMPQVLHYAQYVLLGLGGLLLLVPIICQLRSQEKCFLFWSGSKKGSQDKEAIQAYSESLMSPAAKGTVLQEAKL
# HSF-1 act – increases HSF-1 driven luciferase reporter signal; activation, % at 9 µM; NIH3T3-HGL HSF-1 luciferase reporter, MG132, 8 h; 100% = twice DMSO control signal; hit rate 1.7% among 300,000; AID 504408;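 active = mean replicate activation of at least 50% with a set share of replicates each reaching 50%; inconclusive = only one of those two conditions met; inactive = mean below 50% and too few replicates reaching it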;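 also: 0% = median of the neutral control wells and 100% = twice that signal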
# SR-BI uptake up – enhances SR-BI lipid uptake from DiI-HDL. CHO ldlA[mSR-BI] cells, DiI-HDL uptake fluorescence, 3 h; 100 = double the neutral-control signal. activation, % at 12.5 µM. hit rate 0.096% among 320,000. AID 504775;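 active = mean replicate activation of at least 60% and every replicate at or above 60%; inconclusive = mean or all-replicate condition met, but not both; inactive = mean below 60% and not all replicates reaching 60%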;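 also: 0% = median plate neutral-control signal and 100% = twice that signal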
#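 Test system: SR-BI-overexpressing, LDLR-lacking CHO cells. Measured by: DiI fluorescence, bottom read. Medium: Ham's F12 with 0.5% BSA, HEPES 25 mM, pH 7.4. Timing: 3 h uptake period with compound, 37 °C.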
# Wnt act – activators of Wnt/beta-catenin signaling. Wnt/beta-catenin reporter cell assay, activator, plate reader. activation, % at 9.35 µM. hit rate 1.2% among 300,000. AID 743398; in the data active = activation above about 30%, passing the limit was not always enough; inconclusive = no clear call, values can overlap the other calls;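 also: 0% = neutral control wells and 100% = positive control wells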
# An asterisk follows results filed as active; ? = inconclusive; · = no result given.
SMILES,MITF TRPM1 HTS,SR-BI HDL uptake,HSF-1 act,SR-BI uptake up,Wnt act
CCOC(=O)/C=C/C(=O)Nc1nccs1,3,-32,53*,32,0
CN(Cc1ccccc1)C(=O)c1cccc(NC(=O)Cc2ccc(NC(=O)C3CCN(C(=O)C4CCCC4)CC3)cc2)c1,-4,66,·,-66,-1
O=C(Nc1c(-c2ccc(Cl)cc2)[nH][nH]c1=O)c1ccccn1,·,·,·,·,-2
COCCCNC(=O)Cn1c(=O)n(Cc2ccc(C(=O)NCCc3ccc(OC)c(OC)c3)cc2)c(=O)c2ccccc21,-18,88*,-3,-88,3
c1cncc(-c2csc(-c3cccnc3)n2)c1,25,-15,7,15,2
C[C@@H]1C(c2cccc(Cl)c2)=NN(c2ccc(Br)cc2)[C@H]1C(=O)N1CCOC1=O,-6,·,·,·,·
Cc1onc(-c2ccccc2)c1C(=O)N=C(N)c1ccc(C(F)(F)F)cc1,·,-3,82*,3,6
O=C(Nc1cccnc1)c1cc(-c2cccs2)on1,12,-22,7,22,·
COc1ccc(OCC(=O)Nc2ccc3c(c2)nc(CCN2CCC(C)CC2)n3C)cc1,0,9,30,-9,-1
CCn1cc(C(=O)OCC(=O)OC2CC(C)CCC2C(C)C)c(=O)c2ccc(C)nc21 (stereo not given),·,81*,-7,-81,·
CC(=O)Nc1cccc(OCCCOc2ccc([N+](=O)[O-])cc2)c1,19,4,28,-4,1
CSc1cccc(NC(=S)NN/C(=N/S(=O)(=O)c2ccccc2)N2CCCC2)c1,·,·,·,·,8
O=C(O)c1cccc(N/N=C/c2ccc(F)c(F)c2)c1,-15,0,-10,0,-4
Clc1ccc2nc(CSCc3ccccc3)cn2c1,51,60,37,-60,67*
Nc1nc(CSc2nc3ccccc3s2)nc(Nc2ccccc2)n1,·,·,58*,·,·
Cn1cnc([N+](=O)[O-])c1S(=O)(=O)Oc1ccccc1,-36,-5,·,5,-3
Cc1ccc(NC(=O)C(=O)NCc2ccccn2)cc1,85*,-23,21,23,20
CN(C)c1ccc(C=C2C=Cc3ccccc32)cc1,35,38,·,-38,0
CC1CC(C)CN(C(CCc2ccccc2)C(=O)NC2CCCCC2)C1 (stereo not given),·,·,·,·,-2
O=C(Nc1cccnc1)c1cc(-c2ccc(Cl)c(Cl)c2)on1,16,-7,?,7,14
Cn1cc(C(=O)N/N=C/C2=C(N3CCOCC3)C(=C/c3ccc([N+](=O)[O-])cc3)/CC2)ccc1=O,13,·,-23,·,-1
COc1ccc(CNC(=O)C(c2ccc(C)o2)N(C(=O)c2csnn2)c2ccc(C(C)C)cc2)cc1 (stereo not given),0,-6,71*,6,·
COC(=O)Cc1nnn2c1[C@H](C)[C@H](c1ccccc1Br)OC[C@H](C)C2,·,·,·,·,1
O=C(NCc1ccncc1)C1Cc2c(-c3ccccc3Oc3ccccc3)ccnc2O1 (stereo not given),·,·,·,·,3
O=C(/C=C/c1ccco1)Nc1ccc(C(=O)N2CCOCC2)cc1,19,-4,-6,4,3
SMILES,MITF TRPM1 HTS,SR-BI HDL uptake,HSF-1 act,SR-BI uptake up,Wnt act
CN(C)S(=O)(=O)c1cccc(NC(=O)COC(=O)/C=C/c2ccc(Br)o2)c1,-1,·,3,·,-4
Cc1cn([C@H]2C[C@H](O)[C@@H](/C=C/C(=O)NCCN3CCCCC3)O2)c(=O)[nH]c1=O,·,·,·,·,-3
Cn1cnc(S(=O)(=O)N2CCCCC2c2cc(C(=O)NCc3ccc(F)cc3)no2)c1 (stereo not given),·,·,·,·,0
O=C(CC(c1ccccc1O)N1CCCCC1)N1CCCCC1 (stereo not given),·,-17,-2,17,39*
COc1cccc(C2=Nc3cccc4cccc(c34)N2)c1,-11,8,-8,-8,-8
COc1cccc(N2CCN(c3ncnc4c3[nH]c3ccc(F)cc34)CC2C)c1 (stereo not given),-79,72*,-86,-72,·
CCc1ccccc1NC(=O)CCCN1C(=O)c2cccnc2C1=O,-6,-18,-6,18,1
CCOC(=O)c1sc2nc(N3CCOCC3)c3c(c2c1N)CCCC3,7,74*,21,-74,·
CC1(C)CC(=O)C2=C(C1)Nc1cc3c(cc1C2c1ccc2c(c1)OCO2)OCO3 (stereo not given),9,3,62*,-3,1
O=C(NCCc1c[nH]c2ccccc12)c1cc(Cl)c2c(c1)OCO2,113*,·,48,·,36*
COc1cccc(-c2cc3onc(-c4ccccc4)c3c(=O)n2C)c1,63,41,·,-41,38*
Fc1ccc(CSc2nc3ccccc3[nH]2)cc1,104*,-8,61*,8,·
Cc1cc(C(=O)CCl)c(C)n1CCc1ccc(Cl)cc1,-75,28,61*,-28,-2
O=C(NCc1ccco1)c1cc(-c2cccs2)on1,-3,37,72*,-37,·
CN=CC1=C(O)c2ccccc2C1=O,3,3,-9,-3,19
Cc1cc(F)ccc1C(O)c1ncc(-c2cccc3ccccc23)[nH]1 (stereo not given),·,·,·,·,0
COc1cccc(NC(=O)c2ccc3c(c2)CCN3S(C)(=O)=O)c1,·,71*,21,-71,9
C=CCN1C(=O)/C(=C2/Sc3ccc(OC)cc3N2C)SC1=Nc1cccc(O)c1,-7,102*,22,-102,-4
CC1CCN(C(=O)CN2C(=O)NC(c3ccccc3)(c3ccccc3)C2=O)CC1,-5,-1,·,1,2
CC1CCN(c2ccc(NC(=O)c3ccc([N+](=O)[O-])o3)cc2)CC1,-81,87*,98*,-87,-20
Cc1nnc(Sc2cc(NCCCO)c([N+](=O)[O-])c3nonc23)s1,-73,-21,-17,21,-6
CCCCCCOC(=O)c1ccccc1NC(=O)/C=C/C(=O)O,·,7,19,-7,34*
COc1cccc(NC(=O)C/C(C)=N/NC(=O)c2ccccc2Cl)c1,2,-9,10,9,?
Cc1cc(C)cc(OCCn2nnc3ccccc32)c1,88*,16,33,-16,4
O=C(Nc1cccc(Cl)c1)Nc1nc(-c2ccccc2)cs1,-3,76*,-4,-76,-1
SMILES,MITF TRPM1 HTS,SR-BI HDL uptake,HSF-1 act,SR-BI uptake up,Wnt act
CCCCNC(=O)C1CC(c2cccc(F)c2)=NO1 (stereo not given),89*,-9,7,9,32*
CC1CCc2sc(C(=O)NC3CCCCC3)cc2C1 (stereo not given),·,14,·,-14,54*
Cc1nc2ccc(S(=O)(=O)CCC(=O)NCCc3ccccc3)cc2s1,·,·,·,·,-2
CCCc1nc2c(C)cc(Br)cn2c1Cc1cccc(Cl)c1,·,·,·,·,-2
COC(=O)C1=C(C)N(Cc2ccccc2C(F)(F)F)C(=NCc2ccccc2C(F)(F)F)NC1c1ccc(Cl)cc1 (stereo not given),·,·,·,·,-2
CCOC(=O)c1ccc(-c2ccc3c(c2)CCC3)nc1C,76,4,36,-4,38*
CCc1nnc(NS(=O)(=O)c2ccc(NC(=O)c3cccc(Cl)c3)cc2)s1,109*,·,-3,·,-1
Cn1ccnc1SCC(=O)c1ccc(Cl)cc1,39,-2,17,2,21
